MPTP inh: permeability transition pore inhibition. isolated mouse mitochondria, Ca2+ swelling absorbance, 30 min. inhibition, % at 10 µM. hit rate 1.4% among 360,000. AID 602449;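 active = inhibition of 50% or more, scaled per plate between neutral and stimulator controls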
Lmaj promast: reduces viability of Leishmania major promastigotes | resazurin fluorescence viability | inhibition, % at 10 µM | hit rate 9% among 200,000 | AID 1063; in the data active = inhibition above about 50%;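 note: promastigotes grown with compound for 44 hours at 28 °C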
DTT redox prof: compounds producing H2O2 with reducing agent – biochemical, NIH compound library profiling, artefact control for MLSCN library redox annotation, primary screen; DTT-dependent redox cycling H2O2, phenol red/HRP absorbance; 100% = 100 µM peroxide control, 0% = buffer; activation, % at 10 µM; hit rate 0.03% among 200,000;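 active = activation of at least 50% relative to the plate's high and low controls in the primary single-dose screen; inactive = activation below 50%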;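 note: compound incubated with DTT at 0.8 mM final as the reducing agent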
T cruzi repl: blocks replication of Trypanosoma cruzi | T. cruzi beta-gal in NIH3T3, luminescence, 90 h | inhibition, % (no concentration beside the values) | AID 1885 | hit rate 1.4% among 300,000;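 active = mean inhibition across valid replicates above about 55%, limit read from the data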;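 note: signal also drops with host cell toxicity which is not excluded here; higher percent means less beta-gal luminescence so fewer parasites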
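Read-out: Parasite load inhibition, % | Test system: Mouse NIH/3T3 fibroblasts infected with β-gal-expressing T. cruzi Tulahuen C4 | Amount: 5,000 cells/well | Medium: DMEM, 2% fetal bovine serum | Signal: GalScreen β-gal luminescence, detergent lysis, 60 min | Timing: 3 h attach, ≥90 h co-culture | Also added: Tulahuen C4 trypomastigotes, 5000/well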
Lipid droplet: modulators of hepatic lipid droplet formation. hit rate 0.4% among 240,000. inhibition, % at 6.5 µM. AID 1656. AML12 mouse hepatocytes, oleate lipid droplets, BODIPY imaging;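 active = lipid droplet intensity inhibited by at least 50%, with more than 500 cells counted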
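material = mouse AML12 hepatocyte cell line, fixed after treatment | also added = 100 µM oleic acid challenge | doses = compound at 6.5 µM only | schedule = overnight exposure | technique = Image-based BODIPY and DAPI two-channel analysis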
Numbers stand for hits; – = inactive; ? = inconclusive; · = no result given. The full list was thinned out, with hits kept by preference.

SMILES	MPTP inh	Lmaj promast	DTT redox prof	T cruzi repl	Lipid droplet
O=C1c2cccc3cccc(c23)C(=O)N1CCN1CCN(CC(O)COc2ccc3ccccc3c2)CC1 (stereo unspecified)	–	81	–	–	–
O=c1c2sc3nc(N4CCOCC4)c4c(c3c2ncn1C(c1ccccc1)c1ccccc1)CCCC4	–	·	·	·	·
CC(=O)NC12CC3CC(C1)CC(C(=O)N1CCN(S(=O)(=O)c4ccccc4C#N)CC1)(C3)C2	–	·	·	·	·
Cc1nc(C(=O)NC2CCCCC2)sc1C1(C)CC(c2cccnc2)=NO1 (stereo unspecified)	·	·	·	61	·
Cc1ccc(C)c(N(CC(=O)NN=C2CCN(C)CC2)S(=O)(=O)c2ccccc2)c1	–	68	–	–	–
CCOC(=O)c1sc(NC(=O)CSc2ccccn2)c(C#N)c1C	–	–	–	–	–
COc1cc2c(cc1NC(=O)Nc1ccc(C)cc1)oc1ccccc12	–	98	–	–	–
O=C(Cn1cnc2cc([N+](=O)[O-])ccc2c1=O)Nc1ccc2c(c1)CCC2	–	–	–	64	–
CCOc1ccccc1/C=N/Nc1ccccc1[N+](=O)[O-]	–	–	–	–	·
Cc1ccc(OCCn2c(NC(=O)c3ccco3)nc3ccccc32)cc1	–	–	–	–	–
O=C(/C=C/c1ccccc1)Oc1cccc2cccnc12	–	·	·	–	–
CCOc1cc(NC(=O)c2ccccn2)c(OCC)cc1NC(=O)c1ccccc1	–	–	–	–	–
CNS(=O)(=O)c1cccc(C(=O)OCC(=O)Nc2ccc3ccccc3c2)c1	–	·	·	·	·
CCN(CC(=O)NCC1CCCO1)S(=O)(=O)c1ccc2ccccc2c1 (stereo unspecified)	–	·	·	–	–
CCOC(=O)c1sc(=S)n(C)c1NC(=O)c1ccccc1	–	–	–	–	–
COc1ccc2cc(CN(Cc3cccnc3)Cc3nnnn3Cc3ccccc3)c(=O)[nH]c2c1	·	–	–	62.2	·
CN1CCC(OC(=O)c2cccc(Br)c2)CC1	–	93	–	?	–
Cc1c(NS(=O)(=O)c2cccs2)cccc1-c1nc2cccnc2s1	–	·	·	–	–
Cc1cc(NC(=S)N(CCCN2CCN(C)CC2)Cc2ccco2)ccc1Cl	–	–	–	–	–
Clc1ccc(SCCCN2CCCCC2)cc1	–	·	·	–	–
Cc1c(C(=O)Oc2ccc(F)cc2)sc2ncn(Cc3cccc(F)c3)c(=O)c12	–	51	–	–	–
N#Cc1ccc(-c2ccc(OCC(=O)Nc3cccnc3)cc2)cc1	–	·	·	–	–
Cc1ccc(C)c(S(=O)(=O)N2CCN(CC(=O)N3CCc4ccccc4C3)CC2)c1	–	–	–	–	–
COc1ccc(NC(=O)Cc2ccc(C)c(C)c2)cc1S(=O)(=O)N1CCCCC1	–	·	·	·	·
O=C(NCc1ccc(F)cc1)c1cc(C2CCCCN2S(=O)(=O)c2ccc(F)cc2F)on1 (stereo unspecified)	–	·	·	·	·
SMILES	MPTP inh	Lmaj promast	DTT redox prof	T cruzi repl	Lipid droplet
O=C(NCc1ccccc1Cl)c1ccc(S(=O)(=O)Nc2cccc(C(F)(F)F)c2)cc1	–	61	–	–	–
CCNC(=S)N(Cc1cc2cccc(C)c2[nH]c1=O)C1CCCC1	–	96.5	–	–	–
C=CCOc1ccccc1/C=c1\sc2nc(=O)c(C)nn2c1=O	–	100	–	–	–
CCc1ccc(C(C(=O)NCc2ccc(F)cc2)N(C(=O)c2csnn2)C2CC2)cc1 (stereo unspecified)	–	·	·	?	–
O=C(CN(c1ccc(F)cc1)S(=O)(=O)c1ccc2c(c1)OCCO2)NCc1ccccc1	–	96	–	–	–
Cc1cccc(-n2ncc3c(NCc4cccs4)ncnc32)c1	–	97	–	–	–
Cc1nn(-c2ccccc2)c(C)c1/C=N/NC(=O)c1cc(C(C)(C)C)[nH]n1	–	–	–	–	–
Cc1ccc2[nH]c(=O)c(CN(Cc3ccc4c(c3)OCO4)Cc3nnnn3Cc3ccco3)cc2c1	–	100	–	–	–
COC(=O)c1sc(N)c(C(=O)OC)c1COC(=O)C1CC(=O)N(Cc2ccco2)C1 (stereo unspecified)	–	51	–	–	–
CC1(C)C2CC=C(/C=N/NC(=S)Nc3cccnc3)C1C2 (stereo unspecified)	–	97	–	–	–
COc1ccc(-n2c(COc3ccc4ccccc4c3)nnc2SCC(=O)NCc2ccco2)cc1	–	–	–	–	–
COc1ccc(OC)c(NC(=O)CSc2nc3nc(C)cc(C)n3n2)c1	–	·	·	·	·
Cc1cc(C)n(-c2nc3ccccc3nc2N2CCN(S(=O)(=O)c3ccc4ccccc4c3)CC2)n1	–	54	–	–	–
O=C(N/N=C/c1cc(Br)ccc1O)C(=O)Nc1ccccc1OC(F)(F)C(F)F	–	99	–	57	·
CN1CCN(c2ccc(S(=O)(=O)N3CCCCC3)cc2NC(=O)/C=C/c2ccc(Cl)c([N+](=O)[O-])c2)CC1	–	·	·	60	·
CC(C)n1c(/N=C/c2ccccc2O)nc2ccccc21	–	·	·	–	–
